UCH37 inh: inhibitors of human UCH37 deubiquitinase, primary screen, biochemical, Ub-AMC cleavage, fluorescence; AID 588478, 2011; Ubiquitin carboxyl-terminal hydrolase isozyme L5 (Homo sapiens), Q9Y5K5; actives 0.33% (n = 330,000); purified proteasome/UCH37; inhibition, % (concentration not given with the values);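 active means mean inhibition over replicate wells above about 20%, limit read from the data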
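Test system – human UCH37 enzyme supplied as purified proteasome complex · Incubation – 30 min preincubation with enzyme, 25 min cleavage at room temperature · Detection – AMC fluorescence from Ub-AMC cleavage, excitation 355 nm, emission 460 nm · Benchmarks – no-proteasome wells (full inhibition) and compound-free wells (no inhibition)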
GRIN3A LBD mod: binders of NR3A ligand-binding domain, primary screen, biophysical, differential scanning fluorimetry, uHTS | NR3A LBD differential scanning fluorimetry, Tm shift; 0% = protein alone, 100% = glycine-bound protein | Tm shift relative to glycine control, % at 25 µM | actives 2.5% (n = 340,000) | AID 1259313, 2017;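 active means melting temperature shift of at least 10% of the positive control shift, at one fixed dose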
ATG4B inhibitor: ATG4B protease inhibitors, primary screen, biochemical, fluorescence, uHTS. Cysteine protease ATG4B (Homo sapiens), Q9Y4P1. ATG4B cleavage of LC3-PLA2, NBD-HPC fluorescence, 1 h. inhibition, % at 8.33 µM. actives 0.51% (n = 340,000). AID 504462, 2011; in the data active means inhibition above about 40%
SENP1 FRET inh: human SENP1 catalytic domain inhibitors, primary screen, biochemical, FRET, uHTS. Sentrin-specific protease 1 (Homo sapiens), Q9P0U3. recombinant SENP1 catalytic domain, CyPet-SUMO1-YPet FRET cleavage. inhibition, % at 10 µM. actives 0.21% (n = 360,000);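 active means inhibition at least 30% at 10 µM, raw YFP signal under a set limit, fluorescence ratio 0.5 to 1.5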
Target sequence (Q9P0U3 419-644 limits assumed): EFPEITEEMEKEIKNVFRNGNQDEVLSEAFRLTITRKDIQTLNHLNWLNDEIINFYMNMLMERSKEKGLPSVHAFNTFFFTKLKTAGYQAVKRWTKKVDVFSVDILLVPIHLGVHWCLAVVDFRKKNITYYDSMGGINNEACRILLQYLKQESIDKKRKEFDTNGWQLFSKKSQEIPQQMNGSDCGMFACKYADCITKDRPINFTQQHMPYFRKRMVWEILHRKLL
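Test system: hSENP1 catalytic domain, recombinant; Amount: 20 pM final SENP1 enzyme; Medium: Tris pH 8 buffer plus EDTA, NaCl, BME, BSA, NP40, catalase; Schedule: 50 min enzyme reaction, room temperature, light-protected; Technique: FRET fluorescence in CFP and YFP emission channels; Controls: no-enzyme wells low, DMSO-plus-enzyme wells high control.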
NadD inh: inhibitors of S. aureus NadD, primary screen, biochemical, colorimetric, uHTS; Nicotinate-nucleotide adenylyltransferase NadD (Staphylococcus aureus N315); purified NadD enzyme, colorimetric absorbance read-out; inhibition, % at 20 µM; actives 0.78% (n = 360,000); AID 602399, 2012; in the data active means inhibition above about 26%
NadD inh conf: inhibitors of S. aureus NadD, confirmation, biochemical, colorimetric, single concentration; shares compounds with NadD inh; purified S. aureus NadD, colorimetric enzyme assay; inhibition, % at 20 µM; actives 13% (n = 2,000); in the data active means inhibition mostly above about 42%, no sharp cut-off; inactive means mostly below about 42%
Each line names hits and unclear results; the compound was inactive in the other large screens (follow-up assays come after a bar, where shown). Most compounds without a hit are left out; they make up all but 3.6% or so of the library.

O=[N+]([O-])c1ccc(S(=O)(=O)NN=Cc2cccs2)cc1	none (no result: GRIN3A LBD mod, ATG4B inhibitor, SENP1 FRET inh, NadD inh)
CC(C)(C)c1ccc(-c2nn(CCC#N)cc2C=NO)cc1	none (no result: GRIN3A LBD mod, ATG4B inhibitor, SENP1 FRET inh, NadD inh)
COc1ccc(C(=O)NCCc2c[nH]c3ccccc23)cc1OC	none (no result: UCH37 inh)
O=C(NNC(=S)NC(=O)c1cccs1)c1ccc(NC(=O)c2ccccc2)cc1	GRIN3A LBD mod 23.1, NadD inh 31.6 | NadD inh conf inactive
COc1cc(C=Nn2cnn(Cc3ccccc3Cl)c2=S)cc(OC)c1OC	none (no result: GRIN3A LBD mod, ATG4B inhibitor, SENP1 FRET inh, NadD inh)
Cc1cc(C=NO)c(C)n1-c1cccc(Cl)c1	none (no result: GRIN3A LBD mod, ATG4B inhibitor, SENP1 FRET inh, NadD inh)
COc1ccc(NS(=O)(=O)c2cccc(C(=O)NN=Cc3cccs3)c2)cc1	none (no result: GRIN3A LBD mod, ATG4B inhibitor, SENP1 FRET inh, NadD inh)
CCC(Sc1nc2ccsc2c(=O)n1Cc1ccc(C(=O)O)cc1)C(=O)Nc1ccc(C)c(Cl)c1 (configuration not stated)	NadD inh 47.8 | NadD inh conf 47.0
ON=Cc1ccccc1OCc1ccccc1F	none (no result: GRIN3A LBD mod, ATG4B inhibitor, SENP1 FRET inh, NadD inh)
Cc1ccc(S(=O)(=O)/C(C#N)=C/c2c(N3CCN(Cc4ccccc4)CC3)nc3ccccn3c2=O)cc1	NadD inh 47 | NadD inh conf inactive
O=C(N/N=C/c1ccc([N+](=O)[O-])o1)c1ccccc1-n1cccc1	none (no result: UCH37 inh)
CC1Cc2ccccc2N1CC(=O)NC(=O)NCc1ccco1 (configuration not stated)	NadD inh 32.4 | NadD inh conf inactive
CCOc1cc(/C=C(\CC(=O)O)c2nc3ccccc3s2)ccc1OC	none
O=C(Nc1ccc(S(=O)(=O)Nc2nccs2)cc1)c1cccc(N2C(=O)c3ccccc3C2=O)c1	NadD inh 39.3 | NadD inh conf 58.4
COc1ccc(-c2c/c(=N\c3nc(-c4ccccc4)c(C)s3)c3ccccc3o2)cc1O	GRIN3A LBD mod 15, NadD inh 39 (no result: UCH37 inh) | NadD inh conf inactive
NC(=O)c1c(NC(=O)COC(=O)CSc2nnc(-c3ccc(Cl)cc3)o2)sc2c1CCC2	NadD inh 40 | NadD inh conf inactive
COc1cc(Br)cc(/C=C/c2ccc3cccc(O)c3n2)c1O	GRIN3A LBD mod 33.9, SENP1 FRET inh 67.1, NadD inh 34.1 | NadD inh conf inactive
O=C(NNC(=O)c1cc(-c2ccc(Cl)cc2)nc2ccccc12)c1csc(N2CCOCC2)n1	NadD inh 31.1 (no result: GRIN3A LBD mod) | NadD inh conf 37.3
Cc1ccc(C=NNC(=O)c2cccs2)cc1[N+](=O)[O-]	none (no result: GRIN3A LBD mod, ATG4B inhibitor, SENP1 FRET inh, NadD inh)
Cc1cccc(-n2nc3c(c2NC(=O)c2ccc(Br)o2)CSC3)c1	NadD inh 44.1 | NadD inh conf 64.5
CC(C)(C)c1ccc(-c2cc(C(=O)NNC(=O)Nc3ccccc3)c3ccccc3n2)cc1	GRIN3A LBD mod 12, NadD inh 37 | NadD inh conf inactive
Cc1cc(Cl)ccc1NC(=O)CCC(=O)NN=Cc1cc([N+](=O)[O-])ccc1O	none (no result: GRIN3A LBD mod, ATG4B inhibitor, SENP1 FRET inh, NadD inh)
O=C(CSc1nnc(SCc2ccccc2)s1)NN=Cc1ccc(C(=O)O)cc1	none (no result: GRIN3A LBD mod, ATG4B inhibitor, SENP1 FRET inh, NadD inh)
CCN(CC)C(=O)C1CCCN(c2ccc([N+](=O)[O-])cc2C=NNC(=O)c2ccccc2)C1 (configuration not stated)	none (no result: GRIN3A LBD mod, ATG4B inhibitor, SENP1 FRET inh, NadD inh)
COc1ccc(-c2nnc(SCC(=O)Nc3sc4c(c3C#N)CCCC4)n2-c2ccccc2)cc1	NadD inh 40.9 | NadD inh conf inactive
Cc1ccc(C)n1NC(=O)c1ccc(Cl)cc1Cl	NadD inh 34 | NadD inh conf inactive
Cc1cc(NS(=O)(=O)c2ccc(NC(=O)c3cc4c(=O)n5ccccc5nc4s3)cc2)nc(C)n1	NadD inh 31.4 | NadD inh conf inactive

Screens: PubChem BioAssay, several laboratories
